CHT allo act = allosterically activates the human high affinity choline transporter; Q9GZV3; CHT-expressing cells, membrane potential dye, choline EC20; hits give high values; LV-AA mutant CHT in HEK293 cells; B-score at 10 µM; 310,000 compounds, 0.49% hits;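 active means initial fluorescence not abnormally high and integrated response B-score, plate-corrected, over 3 SD above library mean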
Target sequence (Q9GZV3 whole entry, looked up): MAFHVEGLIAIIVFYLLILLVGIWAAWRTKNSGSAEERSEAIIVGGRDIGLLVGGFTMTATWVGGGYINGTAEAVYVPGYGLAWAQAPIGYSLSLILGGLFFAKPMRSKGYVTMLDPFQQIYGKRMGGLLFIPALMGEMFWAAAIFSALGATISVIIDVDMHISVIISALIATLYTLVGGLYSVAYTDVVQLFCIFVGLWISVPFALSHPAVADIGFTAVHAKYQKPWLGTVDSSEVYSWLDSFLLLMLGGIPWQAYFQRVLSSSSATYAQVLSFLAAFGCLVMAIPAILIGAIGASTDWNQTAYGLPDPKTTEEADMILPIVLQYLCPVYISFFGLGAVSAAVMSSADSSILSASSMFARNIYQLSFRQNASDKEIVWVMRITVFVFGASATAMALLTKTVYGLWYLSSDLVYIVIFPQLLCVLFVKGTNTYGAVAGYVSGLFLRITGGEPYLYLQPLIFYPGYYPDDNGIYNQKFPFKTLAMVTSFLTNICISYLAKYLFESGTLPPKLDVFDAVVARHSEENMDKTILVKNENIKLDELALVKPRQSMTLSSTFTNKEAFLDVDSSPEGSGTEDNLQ
CHT block = inhibitors of human choline transporter CHT | Q9GZV3 | CHT-expressing cells, membrane potential dye, choline response; hits give low values | B-score at 10 µM | 310,000 compounds, 0.86% hits;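 active means B-score over 3 SD under the library average, and starting fluorescence ratio not unusually high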;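 further: choline stimulus applied at its EC90 after an EC20 pre-addition; B-score computed on integrated fluorescence ratio after choline addition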
Cl transport mod = modulators of human KCC2 chloride dependent transport | Q9H2X9 | KCC2 cells, thallium flux FluoZin-2 fluorescence | B-score of Tl+ flux slope (higher = more flux/activation; lower = inhibition) at 10 µM | 190,000 compounds, 2.2% hits | AID 1456;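 active means thallium flux slope and its plate-corrected score both differing from the plate sample mean at a set confidence after two filtering rounds, in either direction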;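 further: slope of fluorescence scaled to starting intensity during 10 to 20 s after thallium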
Rad51 HR inh = Rad51 (human) homologous recombination inhibition | Q06609 | hRad51 DNA strand exchange, fluorescence dequenching | inhibition, % at 10 µM | 200,000 compounds, 0.085% hits;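 active means inhibition above 40% at the single screening dose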;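 further: 0% = DMSO control wells and 100% = blanks with heterologous ssDNA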
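Material: Human Rad51 nucleoprotein filaments preassembled on unlabelled ssDNA | Also added: Labelled 47-mer dsDNA for strand exchange | Dosing: Single dose, 10 µM final compound | Schedule: 30-min compound preincubation and 15-min exchange, both room temperature | Technique: Fluorescence dequenching at 485/520 nm | Measure: Percent inhibition relative to plate controls and blanks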
Numbers without * were called inactive; i = inactive; x = not tested or not shown. Only some compounds are listed: those with a hit (about 2.6% of all), similar ones and a draw of the others.

SMILES | CHT allo act | CHT block | Cl transport mod | Rad51 HR inh
Cc1sc2nc(C3CC3)nc(SCC(=O)N3CC(=O)Nc4ccccc43)c2c1C | i | i | 12* | -4
CCOC(=O)C1CCN(S(=O)(=O)c2c(Cl)ccc3nonc23)CC1 | i | -5.4* | x | x
Cc1cccc2sc(NC(=O)Cn3cccc3)nc12 | i | i | 12* | 6
COc1ccc(N2CCN(CCC(N)=O)CC2)cc1 | i | i | 0.36 | 108*
Cc1ccc(-n2c(SCC(=O)NCCN3C(=O)CSC3=O)nnc2-c2ccccc2)cc1 | i | i | 0.27 | -5
CCCOc1ccc(C(=O)NNC(=S)NC(=O)CC)cc1 | i | i | 6.9* | 11
Cc1ccccc1Cn1nc(C)c(NC(=O)c2noc3c2CCCC3)c1C | i | i | 0.33 | -1
O=c1c2ccccc2n2c(-c3cccc(F)c3)nnc2n1Cc1ccccc1 | i | i | -0.65 | 6
CN(C)CCn1c(=S)[nH]c2ncccc2c1=O | i | i | 2.1 | -13
COC(=O)Cc1ccc(NC(=S)NCCCN2CCOCC2)cc1 | i | -6.8* | -0.15 | 1
COc1ccc(NC(=O)Cn2nnc(C(=O)NCc3cccs3)c2N)cc1Cl | i | i | x | x
Cc1ccc2nc(NC(=S)NC(=O)c3cccs3)sc2c1 | i | i | 9.2* | -2
O=C(Cn1nc(-c2ccc(Cl)cc2)ccc1=O)NCc1ccc2c(c1)OCO2 | i | i | -1.4 | x
COc1ccc(OC)c2sc(N(CCN(C)C)C(=O)c3ccc4ccccc4c3)nc12 | i | i | x | x
COc1cccc(-c2csc(N3CCN(C(=S)Nc4cccc(C)c4)CC3)n2)c1 | i | i | 0.051 | 0
CC(=O)c1cccc(NC(=S)NC(=O)c2cccc(C)c2)c1 | i | i | 8.4* | 1
Cc1cccc(/C=c2\s/c(=C\C(=O)C(C)(C)C)[nH]c2=O)c1 | i | i | 12* | 10
Cc1cccc(C(=O)NC(=S)NNC(=O)COc2ccc(Cl)cc2)c1 | x | x | 47* | 16
COc1ccc(-c2nnc(SCc3nnc(-c4cccs4)o3)n2CC2CCCO2)cc1 (stereo not drawn) | i | i | -0.44 | x
Nc1nc(N2CCN(C/C=C/c3ccccc3)CC2)nc2ccccc12 | i | -6.8* | 1.9 | 13
CCOC(=O)CSc1nc(C)c2cc(OC)ccc2n1 | i | i | -0.015 | 10
COC(=O)c1c(NS(=O)(=O)Cc2ccccc2)sc2c1CCCC2 | i | i | 45* | 0
O=[N+]([O-])c1ccc(/C=N/NC2=NS(=O)(=O)c3ccccc32)cc1 | i | i | 0.21 | 5
N#Cc1c(NC(=O)CCN2C(=O)c3ccccc3C2=O)oc(-c2ccccc2)c1-c1ccccc1 | i | -5.9* | x | -11
C=CCn1c(SCC(=O)OC)nc2sc3c(c2c1=O)CCN(C)C3 | 6.3* | i | 0.29 | 6
SMILES | CHT allo act | CHT block | Cl transport mod | Rad51 HR inh
Cc1cc(C(=O)Nc2sc3c(c2C#N)CCCC3)no1 | i | i | 3.7* | -1
CCCn1c(O)c(N=NC(=O)c2ccco2)c2ccccc21 | i | i | 18* | -4
CC(=O)n1cc(-c2ccncc2)c2ccccc21 | 6.5* | i | -0.97 | -7
CSc1nc(NCC(C)C)c2c3c(sc2n1)CN(C)CC3 | i | i | 1.1 | -9
CC(C)Oc1cccc(C(=O)NC(=S)N2CCN(c3ccc(C(F)(F)F)cc3[N+](=O)[O-])CC2)c1 | i | i | 18* | 1
S=c1[nH]nc(Cc2cccs2)n1-c1ccccc1 | i | i | 0.41 | x
Clc1ccc(-c2cc(COc3ccccc3)on2)cc1 | i | i | 0.53 | -1
C/C(=N\NC(=O)c1cc2ccccc2cc1O)c1ccccn1 | i | i | x | x
O=C1NC(=S)N(C(=O)c2ccc(F)cc2)/C1=C/c1cccnc1 | i | i | 0.72 | 14
Cn1cccc1/C=N/n1c(-c2ccc(C(C)(C)C)cc2)n[nH]c1=S | i | i | 13* | 6
COc1ccc(Cc2nnc(NC(=O)c3cccc(F)c3)s2)cc1OC | i | i | x | x
CCc1ccc(/C=C2/SC(=S)N(CCC(=O)Nc3cccc(C(=O)O)c3)C2=O)cc1 | i | -5.9* | x | x
Cc1ccc(S(=O)(=O)NCCC2(C(C)C)CCOC(C)(C)C2)cc1 (stereo not drawn) | i | i | -0.66 | 2
Cc1ccc(-c2csc3nc[nH]c(=S)c23)cc1C | i | i | 43* | 1
O=C(NC(=S)Nc1ccccc1N1CCCC1)c1ccccc1[N+](=O)[O-] | i | i | 16* | -17
Oc1csc(Cc2nc(-c3ccc(-c4ccccc4)cc3)cs2)n1 | i | i | x | 0
COc1ccc(S(=O)(=O)N(C)C)cc1NC(=O)Cc1cccs1 | i | i | -0.54 | 7
CC(=O)C(C(C)=O)c1c(Cl)c(O)c(O)c2c(C(=O)c3ccccc3)coc12 | i | i | -5.3* | 10
O=C(c1nc2ccc(Cl)cn2c1CN1CCC[C@H]1CO)N1CCCCCCC1 | i | i | x | x
CN(C)S(=O)(=O)c1cccc(NC(=O)CSc2ncnc3ccccc23)c1 | i | i | -4.2 | 12
COC(C/C=C/[C@@H](O)COCc1ccccc1)OC | i | i | -0.25 | -5
CC(C)CN1CCNC(=O)C1CC(=O)NCCc1cnn(-c2ccccc2)c1 (stereo not drawn) | i | i | -0.12 | -13
Cc1nc(SCC(=O)NCC2CCCO2)c2c3c(sc2n1)CCCC3 (stereo not drawn) | i | i | x | x
CC1(C)CC(=S)Nc2ccccc2S1 | i | i | 4.7* | -6
Cc1nc2scc(-c3cccs3)c2c(=O)n1CC(=O)O | i | i | 1.5 | 115*
SMILES | CHT allo act | CHT block | Cl transport mod | Rad51 HR inh
Cc1c(C(=O)N/N=C/c2cccs2)nnn1-c1nonc1N | i | i | x | x
O=C(CO/N=C/c1ccccc1O)N1CCc2ccccc21 | i | i | -1.3 | -15
CC(C)c1nnc(SCC(=O)NC2CCCC2)n1C | i | i | x | x
O=C(Nc1ccccc1C(=O)N/N=C/c1ccco1)c1ccccc1 | i | i | 7.8* | 0
CCOc1ccc2nc(/N=C/c3c(C)[nH]n(-c4ccccc4)c3=O)sc2c1 | i | i | 77* | 2
CN1CCN(NC(=S)Nc2ccc(OC(F)F)cc2)CC1 | i | i | -0.16 | -3
CC(C)C(=O)NC(=S)N(Cc1ccccc1)Cc1ccccc1 | i | i | 42* | 2
CCOC(=O)Cc1csc(NC(=S)NC(=O)C(C)(C)C)n1 | i | i | 15* | 9
CC(C)CC(=O)NC(=S)N(Cc1ccccc1)Cc1ccccc1 | i | i | 49* | 5
C[C@H]1CC[C@]2(O[C@H](CCO)C[C@@H](O)[C@@H]2O)O1 | i | i | -0.7 | 2
CCn1c(C)[n+](Cc2ccccc2)c2ccc(Cl)cc21 | i | i | 1.6 | 20

Source: PubChem BioAssay (several laboratories)
